Experimental data of several laboratories.
Compare with care: the assays were run in different laboratories.
Target: Dual specificity mitogen-activated protein kinase kinase 1 (MAP2K1, Homo sapiens, UniProt Q02750)

| Compound | effect on | action | method | concentration | measurement | result |
| --- | --- | --- | --- | --- | --- | --- |
| N#Cc1ccc(NC(=O)Nc2ccccc2)cc1 | cell-free assay |  | competition with immobilised ligand | 25 µM | remaining binding | 66% |
| Cc1ccc(NC(=O)c2ccnc(C(F)(F)F)c2)cc1-c1cc(OCCO)nc(N2CCOCC2)c1 | binding |  | competition with immobilised ligand | 1 µM | remaining binding | 86% |
| C=CC(=O)N1CCC[C@@H](n2nc(-c3ccc(Oc4ccccc4)cc3)c3c(N)ncnc32)C1 | enzyme activity | inhibitor |  | 1 µM | inhibition | 84% |
| Cc1cc(O)c(-c2ccc([C@@H](C)CN(C)C)cc2)c2c1[nH]c(=O)c1sccc12 | enzyme activity | inhibitor |  | 0.1 µM | inhibition | 8.68% |
| CCCCC(=O)Nc1ccc(-c2ccc3ncn(CCC)c(=O)c3c2)cn1 | binding |  | competition with immobilised ligand | 0.5 µM | remaining binding | 52% |
| COc1ccc2oc(-c3ccc4nc(N)oc4c3)c/c(=N\c3ccccc3NC(=O)CCN)c2c1 | binding |  |  | 1 µM | remaining binding | 102% |
| COc1ccc2[nH]c3c4[nH]c5ccc(OC)cc5c4c4c(c3c2c1)C(=O)NC4=O | binding |  | competition with immobilised ligand | 1 µM | remaining binding | 70% |
| CO[C@@H]1[C@H](N(C)C(=O)c2ccccc2)C[C@H]2O[C@]1(C)n1c3ccccc3c3c4c(c5c6ccccc6n2c5c31)C(=O)NC4 | enzyme activity | inhibitor |  | 1 µM | inhibition | 30% |
